The list is not random: actives were taken first. Their share in the collection is about 2.9%.
DENV2 CPE – inhibitors of DENV2 cytopathic effect, primary screen, cell-based, plate reader, single concentration. DENV2-infected cells, cytopathic effect rescue. CPE inhibition, % at 9.99 µM. 350,000 compounds, 1.7% hits. AID 651640, 2012; in the data active = CPE inhibition above about 20%, passing the limit was not always enough; tested in BHK-21 cells;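 also: 0% = median of neutral control wells and 100% = median of positive control wells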
CAL PDZ FP-1 – CAL PDZ peptide-binding inhibitors, primary screen, biochemical, fluorescence polarization, Cer-tagged CAL PDZ, HTS. AID 504414, 2011. purified CAL PDZ, TMR-peptide fluorescence polarization, 1 h. Golgi-associated PDZ and coiled-coil motif-containing protein (Homo sapiens), Q9HD26. 330,000 compounds, 0.02% hits. inhibition, % at 20 µM;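 active = highest replicate inhibition of at least 40%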;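 also: plate controls were DMSO neutral control wells for no effect and unlabeled competitor peptide control wells for full effect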
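Assay system – tagged CAL PDZ protein CerCALP, purified · Timing – 1 h at RT · Compound – single point, 20 µM · Measured by – fluorescence polarization from S- and P-plane intensities, G-factor corrected · Evaluation – inhibition from polarization loss · Probe or stimulus – TMR reporter peptide T*-PRC34 · Buffer or medium – pH 7.4 phosphate-saline buffer, reducing agent, detergent, IgG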
ERAP1 HTS inh – human ERAP1 aminopeptidase inhibitors, primary screen, biochemical, single point, plate reader | AID 652197, 2013 | recombinant ERAP1, Leu-AMC fluorescence, 60 min | inhibition, % at 10.7 µM | 340,000 compounds, 0.15% hits;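 active = mean replicate inhibition of at least 30%, or all replicates individually reaching that 30% level; inactive = mean below 30% and not every replicate reaching it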;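 also: 0% = neutral control wells and 100% = L-leucinethiol positive control wells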
S100A4 MyoIIA – inhibitors of S100A4-myosin IIA peptide binding, primary screen, biochemical, fluorescence polarization, TAMRA-MyoIIA peptide; inhibition, % at 10.7 µM; 360,000 compounds, 0.14% hits;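 active = mean inhibition of at least 70% across replicates, with every replicate also reaching that level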
Target sequence (P26447 whole entry, looked up): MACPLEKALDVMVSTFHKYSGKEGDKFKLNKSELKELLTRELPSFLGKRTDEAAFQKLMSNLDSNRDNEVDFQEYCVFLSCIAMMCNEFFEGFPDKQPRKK
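Material: human S100A4 monomer with TAMRA-labelled myosin IIA peptide; buffer or medium: HEPES pH 7.2 with CaCl2, KCl, NaCl, DTT, Triton; compound dosing: one concentration per compound; schedule: 5 min incubation before reading; benchmarks: neutral control DMSO, positive control TFP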
SIRT5 block – SIRT5 desuccinylase inhibitors, primary screen, biochemical, fluorescence imaging, single point, set 5 | 330,000 compounds, 1.1% hits | inhibition, % at 15 µM | NAD-dependent protein deacylase sirtuin-5, mitochondrial (Homo sapiens), Q9NXA8 | Purified SirT5, succinyl-peptide AMC, trypsin-coupled fluorescence | AID 652115, 2013; in the data active = inhibition above about 15%
Target sequence (Q9NXA8 whole entry, looked up): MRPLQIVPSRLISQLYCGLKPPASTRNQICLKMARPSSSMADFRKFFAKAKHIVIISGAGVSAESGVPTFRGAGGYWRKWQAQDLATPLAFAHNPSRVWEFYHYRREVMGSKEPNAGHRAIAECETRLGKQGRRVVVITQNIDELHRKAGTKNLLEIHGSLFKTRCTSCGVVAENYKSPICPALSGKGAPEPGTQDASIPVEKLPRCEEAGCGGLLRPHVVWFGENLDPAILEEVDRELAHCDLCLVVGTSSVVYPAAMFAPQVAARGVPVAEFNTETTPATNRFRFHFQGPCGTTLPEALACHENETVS
CAL PDZ FP-2 – untagged CAL PDZ binding inhibitors, primary screen, biochemical, fluorescence polarization, HTS; Golgi-associated PDZ and coiled-coil motif-containing protein (Homo sapiens), Q9HD26; purified CAL PDZ, TMR-peptide fluorescence polarization, 1 h; inhibition, % at 24.9 µM; 300,000 compounds, 0.92% hits;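 active = mean inhibition of at least 30% with at least half of replicates also reaching 30%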;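 also: 0% = DMSO neutral control and 100% = excess unlabeled competitor peptide PRC23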
Numbers without * were called inactive; ? = inconclusive; · = no result shown; ! = a repeat was not active.

SMILES	DENV2 CPE	CAL PDZ FP-1	ERAP1 HTS inh	S100A4 MyoIIA	SIRT5 block	CAL PDZ FP-2
O=C(C[C@@H]1CC[C@@H](NC(=O)Cc2cccnc2)[C@H](CO)O1)Nc1ccc(-c2ccccc2)cc1	?	·	-2	127*	7	·
C[C@@H]1CN([C@H](C)CO)S(=O)(=O)c2ccc(C3=CCCCC3)cc2O[C@@H]1CN(C)Cc1cncnc1	0	·	3	107*	2	·
CC(=O)N[C@H]1CC[C@@H](CCNC(=O)C2CCCC2)O[C@@H]1CO	27*	·	0	10	-3	·
COc1ccc(C(CNC(=O)COc2ccc(-c3ccccc3)cc2)N2CCOCC2)cc1 (centres undefined)	-3	-3	-6	-1	0	-2
C[C@@H]1CCCCO[C@H](CN(C)C(=O)Nc2ccc3c(c2)OCO3)[C@@H](C)CN([C@H](C)CO)C(=O)c2cc(NS(=O)(=O)c3ccc(Cl)cc3)ccc2O1	25*	·	-4	2	3	·
O=C(C[C@@H]1CC[C@H]2[C@@H](COC[C@H](O)CN2Cc2cccc(C(F)(F)F)c2)O1)NCCc1ccccc1	-12	·	-3	5	-1	·
OC[C@H]1[C@H](c2ccc(-c3ccccc3F)cc2)[C@H]2CN(Cc3ccncc3)CCCCN21	11	·	0	-14	4	·
O=C(NCc1ccccc1)C1=C[C@@H](c2ccc3c(c2)OCO3)C[C@@H](OCc2ccc(CO)cc2)O1	22*!	0	-3	-7	-3	-3
O=C(C1CCCC1)N1CC2(C1)[C@@H](c1ccccc1)[C@@H](CO)N2Cc1ccc(Cl)cc1	-7	·	1	0	5	·
O=C(N[C@@H]1CC[C@H](CCNC(=O)C2CCCCC2)O[C@@H]1CO)c1ccncc1	0	·	0	10	0	·
CC1=CC(=O)C(Sc2ccc(C)cc2)=CC1=O	95*	·	9	6	7	·
Cc1cccc(-c2ccc([C@@H]3[C@@H](CO)N4C(=O)CN(C(=O)c5cccnc5)C[C@H]34)cc2)c1	21*	·	0	3	-6	·
CCS(=O)(=O)Nc1ccc2c(c1)C(=O)N(C)C[C@H](OC)[C@@H](C)CN[C@H](C)CO2	20	·	-1	2	0	·
OC[C@H]1[C@@H](c2ccc(-c3ccc(F)cc3)cc2)[C@H]2CN(Cc3ccncc3)CCCCN21	28*	·	4	1	0	·
CCOC(=O)c1ccc(S(=O)(=O)N2CCC(N3CCCCC3)CC2)cc1	32*	0	·	-4	·	-2
COc1ccc(C)cc1N(C)C(=O)Cc1c(C(=O)O)n(C)c2ccccc12	-12	0	2	-5	29*	-1
CC1=CC(C)(C)NC(=S)N1c1ccccc1C	0	0	0	0	-2	-2
CCCCC(NS(=O)(=O)c1ccc(OC)cc1)C(=O)O (centres undefined)	·	3	·	·	·	49*
CCc1noc(C)c1C(=O)OCC(=O)NCc1ccc(Cl)cc1	8	0	3	-4	18*	-6
CSc1ncccc1C(=O)OCC(=O)N(CC(C)C)C1CCS(=O)(=O)C1 (centres undefined)	·	-1	·	·	·	-1
Cc1ccc(NC(=O)COc2ccccc2C(=O)NCCc2ccccc2)cc1	0	3	-1	4	-1	72*
COc1cc(NC2c3ccccc3C(=O)N2Cc2ccccc2)cc(OC)c1OC (centres undefined)	-5	-2	-1	3	-2	-14
CC(C)NC(=O)Nc1ccc2c(c1)C(=O)N([C@@H](C)CO)C[C@@H](C)[C@H](CN(C)Cc1ccc(C(=O)O)cc1)OCCCC[C@@H](C)O2	22*	·	-1	14	-1	·
C[C@@H]1CN([C@@H](C)CO)C(=O)Cc2cc(NC(=O)Nc3cccc4ccccc34)ccc2O[C@H]1CN(C)S(=O)(=O)c1cccs1	-1	·	·	·	·	·
CCOC(=O)c1[nH]ncc1CN1CCCC(C(=O)c2cccc(OC(C)C)c2)C1 (centres undefined)	·	-2	·	·	·	-3
SMILES	DENV2 CPE	CAL PDZ FP-1	ERAP1 HTS inh	S100A4 MyoIIA	SIRT5 block	CAL PDZ FP-2
Cc1ccc(NC(=O)n2ccc(-c3ccc(-n4ccnc4)cc3)n2)cc1	-5	-1	-2	-5	17*	3
CCCC(=O)N1CC2(CN(C(=O)C3CC3)C2)c2c(n(C)c3cc(OC)ccc23)[C@H]1CO	12	·	1	2	-1	·
CC(C)NC(=O)N(C)C[C@H]1Oc2ccc(NC(=O)CCC(F)(F)F)cc2CC(=O)N([C@@H](C)CO)C[C@H]1C	4	·	0	6	-3	·
CCCC#Cc1cnc2c(c1)C(=O)N([C@@H](C)CO)C[C@H](C)[C@H](CN(C)C(=O)Nc1cc(F)ccc1F)O2	4	·	2	2	-2	·
C[C@H](CO)N1C[C@H](C)[C@H](CN(C)C(=O)Nc2ccc(F)cc2)Oc2ncccc2C1=O	0	·	2	10	1	·
C[C@H](CO)N1C[C@H](C)[C@@H](CN(C)S(=O)(=O)c2cccs2)Oc2ccc(NC(=O)CCC(F)(F)F)cc2C1=O	-4	0	0	-1	25*!	1
CCC(=O)N[C@H]1CC[C@H](CC(=O)NCCN2CCCCC2)O[C@@H]1CO	2	·	1	-2	-2	·
C[C@@H]1CN([C@H](C)CO)C(=O)Cc2cc(NC(=O)Cc3cn(C)c4ccccc34)ccc2O[C@@H]1CN(C)C(=O)Nc1cccc2ccccc12	45*	·	-1	69	4	·
COc1ccc(S(=O)(=O)N(C)C[C@@H]2OCCCC[C@H](C)Oc3ccc(NC(=O)C4CCCCC4)cc3C(=O)N([C@H](C)CO)C[C@H]2C)cc1	-6	·	1	-2	6	·
Cc1ccc(S(=O)(=O)Nc2ccc3c(c2)CC(=O)N([C@H](C)CO)C[C@@H](C)[C@@H](CN(C)C(=O)Nc2ccc(F)cc2)O3)cc1	25*	·	1	-56	-3	·
C[C@@H](NC(=O)C[C@H]1CC[C@H](NC(=O)Nc2ccc3c(c2)OCO3)[C@@H](CO)O1)c1ccccc1	?	·	3	9	-1	·
C[C@@H]1CCCCO[C@H](CN(C)S(=O)(=O)c2ccc(F)cc2)[C@H](C)CN([C@@H](C)CO)C(=O)c2cc(NC(=O)Nc3ccc4c(c3)OCO4)ccc2O1	-5	·	-1	-1	0	·

Screens deposited in PubChem by Broad Institute.
